Measurements from ChEMBL document CHEMBL1154191, “Evaluation of spirocyclic 3-(3-fluoropropyl)-2-benzofurans as sigma1 receptor ligands for neuroimaging with positron emission tomography” (J Med Chem, 2009).

What was measured:
[1] = tested on: Stomach; assay: Biodistribution in CD1 mouse stomach assessed per gram of wet tissue at 400 to 600 kBq, iv after 120 mins post-injection by gamma counting; format: ADME, organism-based; conditions: in vivo, 2 h
Outline: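 Female CD-1 mice (~8-12 weeks, 20-28 g), habituated ≥48 h and fasted 24 h with water available. The [18F] tracer (>150 GBq/μmol at end of synthesis) was given in 200 μL saline into the tail vein of conscious animals. At each time point, n=4-5, mice were anaesthetised, blood and urine sampled, then killed by cervical dislocation. Organs were weighed and γ-counted, and values calculated as % ID/g wet tissue.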

[2] = tested on: Kidney; assay: Biodistribution in CD1 mouse kidney assessed per gram of wet tissue at 400 to 600 kBq, iv after 60 mins post-injection by gamma counting in presence of 1 mg/kg, ip sigma 1/sigma 2 receptor antagonist haloperidol treated before compound addition; format: organism-based; design: dose 1 mg/kg, route intravenous; conditions: in vivo, 1 h
Outline: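 Blocking arm in fasted female CD-1 mice (n=5). […] Animals were killed at 60 min post-injection, and organs were weighed and γ-counted as % ID/g wet tissue. Percent change was taken against the 60 min control group, with two-tailed unpaired Student's t test.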

## [18F]CCCC1OC2(CCN(Cc3ccccc3)CC2)c2ccccc21 (configuration not stated)
[1]
  Drug uptake: 3.12 %ID
[2]
  Drug uptake: 3.42 %ID
